Experimental data: paper PMC9768356 (iScience, 2022)

Legend:
YAP = YAP activation in BMDMs; format: cell-based, mice; settings: E. coli 12 h, n = 4 per group
Summary of the method: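 Bone marrow cells from Fpn^flox/flox or Fpn^LysM/LysM mice were erythrocyte-lysed and grown in DMEM/10% FBS with 10 ng/mL GM-CSF. Nonadherent cells were replated after 24 h and cultured 7 days, with medium changed every 3 days. Cells were infected with E. coli (12 h) with DFO (100 μM, 12 h). Lysates were blotted for P-YAP and YAP (1:1000 each) with a β-actin control (1:5000); n = 4.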

Areg = Areg protein in BMDMs; format: cell-based, mice; settings: n = 4 per group
Summary of the method: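 BMDMs: bone marrow cells from mouse hind legs, erythrocytes lysed, grown in DMEM with 10% FBS and 10 ng/mL GM-CSF at 37°C and 5% CO2. Non-adherent cells replated after 24 h and cultured 7 days, medium changed every 3 days. Cells were infected with E. coli and harvested at 12 h. Iron-loading agent 100 μM for 20 h or iron chelator 100 μM for 12 h. Lysis in RIPA, BCA protein assay, 20 or 40 μg on 12% SDS-PAGE, PVDF. Anti-Areg 1:1000 with β-actin loading control (1:5000), HRP secondaries 1:5000, ECL detection. Supernatant Areg by ELISA. n = 4 per group.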

[1] = cited from earlier work

Compound: CC(=O)N(O)CCCCCNC(=O)CCC(=O)N(O)CCCCCNC(=O)CCC(=O)N(O)CCCCCN [DFO, desferrioxamine]
- YAP activity, Fpn^LysM/LysM BMDMs, DFO (YAP; Fpn^LysM/LysM BMDMs, DFO 100 μM, 12 h): decreased YAP activity
- YAP activity, Fpn^flox/flox BMDMs, DFO (YAP; Fpn^flox/flox BMDMs, DFO 100 μM, 12 h): decreased YAP activity
- protein levels of Areg, Fpn^LysM/LysM BMDMs, DFO (Areg; Fpn^LysM/LysM BMDMs, E. coli 12 h, DFO 100 μM, 12 h): decreased YAP activity and the protein levels of Areg
- protein levels of Areg, Fpn^flox/flox BMDMs, DFO (Areg; Fpn^flox/flox BMDMs, E. coli 12 h, DFO 100 μM, 12 h): decreased YAP activity and the protein levels of Areg

Compound: CC[C@H](C)[C@@H]1NC(=O)[C@@H](NC(=O)[C@@H](NC(=O)[C@@H]2CCCN2C(=O)[C@H](Cc2ccccc2)NC(=O)[C@H](Cc2c[nH]cn2)NC(=O)[C@@H](NC(=O)[C@@H](N)CC(=O)O)[C@@H](C)O)[C@@H](C)CC)CSSC[C@@H](C(=O)N[C@@H](CCCCN)C(=O)N[C@H](C(=O)O)[C@@H](C)O)NC(=O)[C@@H]2CSSC[C@@H]3NC(=O)[C@@H]4CSSC[C@H](NC(=O)[C@H](Cc5ccccc5)NC1=O)C(=O)N[C@@H](CSSC[C@H](NC(=O)[C@H](CCCCN)NC(=O)[C@H](CO)NC(=O)[C@H](CCCNC(=N)N)NC(=O)[C@H](Cc1c[nH]cn1)NC3=O)C(=O)NCC(=O)N[C@@H](CCSC)C(=O)N2)C(=O)NCC(=O)N4 [Hepcidin]
- prevention of bacterial dissemination ([1]; by limiting extracellular iron availability): prevent bacterial dissemination by limiting extracellular iron availability
- pharmacokinetics [1]: poor pharmacokinetics

Compound: ferric ammonium citrate
- activation of YAP signaling, Fpn^flox/flox BMDMs, FAC (YAP; Fpn^flox/flox BMDMs, FAC 100 μM, 20 h): significantly facilitated the activation of YAP signaling
- production and secretion of Areg, Fpn^flox/flox BMDMs, FAC (Areg; Fpn^flox/flox BMDMs, E. coli 12 h, FAC 100 μM, 20 h): promoted the production and secretion of Areg

Compound: verteporfin
- protein levels of macrophage-derived Areg (YAP inhibition) (Areg; BMDMs and supernatant, 12 h after E. coli infection): dramatically downregulated the protein levels of macrophage-derived Areg
